# Square brackets hold non-standard residues; d marks the D form. Peptide text beside a SMILES is read from it. * marks the point of attachment. NMeY = CN[C@@H](Cc1ccc(O)cc1)C(=O)O; Hydrocinnamoyl = O=C(CCc1ccccc1)*; NMeF = CN[C@@H](Cc1ccccc1)C(=O)O; Undecanoyl = CCCCCCCCCCC(=O)*; Morpholide = C1CN(*)CCO1; Cbz = O=C(OCc1ccccc1)*; NHNH2 = NN*
# Species: Rattus norvegicus
# Test: Inhibition of rat recombinant Rab geranylgeranyltransferase at 100 uM in presence of canine Rab7 and rat REP1 NBD-FPP based continuous fluorimetric assay
# Procedure, shortened: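 Continuous fluorometric assay in 96/384-well format: 3 μM Rab7, 3 μM REP1, 9 μM NBD-FPP and 400 nM RabGGTase, with or without inhibitor. […] IC50 was calculated from three independent measurements.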
row,inhibition [%],SMILES
1,80,Nc1ccccc1NC(=O)[C@H](Cc1ccc(O)cc1)NC(=O)CCNC(=O)[C@H](Cc1c[nH]cn1)NC(=O)OCc1ccccc1
2,81,CC(C)C[C@H](NC(=O)[C@H](COC(C)(C)C)NC(=O)[C@H](Cc1ccccc1)NC(=O)c1ccc(-c2ccccc2)cc1)C(=O)O
3,92,CC(C)CCNC(=O)[C@H](Cc1ccccc1)NC(=O)[C@H](Cc1ccccc1)NC(=O)[C@H](CC(C)C)NC(=O)/C=C/c1ccccc1
4,17,CCCCCc1ccc(/C=C/C(=O)N[C@H](Cc2cnc[nH]2)C(=O)N[C@@H](Cc2ccc(O)cc2)C(=O)N[C@@H](Cc2ccccc2)C(=O)O)cc1
5,54,CN(C(=O)[C@H](Cc1cnc[nH]1)NC(=O)OCc1ccccc1)[C@@H](Cc1ccc(O)cc1)C(=O)N(C)[C@@H](Cc1ccccc1)C(=O)O (Cbz-His-[NMeY]-[NMeF]-OH)
6,89,CCCCCCCCCCCCCC(=O)N[C@@H](Cc1ccc(O)cc1)C(=O)N[C@@H](Cc1ccc(O)cc1)C(=O)N[C@@H](Cc1ccc(O)cc1)C(=O)N(C)OC
7,92,CC[C@H](C)[C@H](NC(=O)c1ccc(-c2ccccc2)cc1)C(=O)N[C@@H](C(=O)N[C@@H](CCC(N)=O)C(=O)N1CCOCC1)C(C)C
8,76,C[C@H](NC(=O)/C=C/c1ccc(F)cc1)C(=O)NCC(=O)N[C@@H](Cc1ccc(O)cc1)C(=O)O
9,59,CCCCCCCCCCC(=O)N[C@@H](Cc1ccc(O)cc1)C(=O)N[C@@H](Cc1c[nH]cn1)C(=O)N[C@@H](Cc1c[nH]cn1)C(=O)NCCCn1ccnc1
10,116,O=C(CNC(=O)[C@H](Cc1ccccc1)NC(=O)c1coc(-c2ccccc2)n1)N[C@@H](CO)C(=O)Nc1cncs1
11,72,COC(=O)[C@H](Cc1ccc(O)cc1)NC(=O)CCNC(=O)[C@H](Cc1c[nH]cn1)NC(=O)OCc1ccccc1
12,75,CC(C)(C)Oc1ccc(C[C@H](NC(=O)CNC(=O)[C@H](Cc2ccc(OC(C)(C)C)cc2)NC(=O)c2coc(-c3ccccc3)n2)C(=O)O)cc1
13,44,C[C@H](NC(=O)CCc1ccccc1)C(=O)N[C@@H](Cc1ccccc1)C(=O)N[C@@H](CCC(N)=O)C(=O)OCCCCO
14,91,C[C@@H](O)[C@H](NC(=O)/C=C/c1ccccc1)C(=O)N[C@@H](Cc1ccccc1)C(=O)N[C@@H](CCC(N)=O)C(=O)Nc1ccc(F)c(Cl)c1
15,88,CC(C)C[C@H](NC(=O)c1coc(-c2ccccc2)n1)C(=O)NCC(=O)N[C@@H](Cc1c[nH]cn1)C(=O)Nc1ccc(F)cc1F
16,79,COC(=O)[C@H](Cc1ccccc1)NC(=O)[C@H](CC(C)C)NC(=O)[C@@H]1CCCN1C(=O)/C=C/c1ccccc1
17,84,CC[C@H](C)[C@H](NC(=O)c1ccc(-c2ccccc2)cc1)C(=O)N[C@@H](C(=O)N[C@@H](CCC(N)=O)C(=O)NN)C(C)C
18,86,C[C@@H](O)[C@H](NC(=O)/C=C/c1ccccc1)C(=O)N[C@@H](Cc1ccccc1)C(=O)N[C@@H](CCC(N)=O)C(=O)Nc1nccs1

row,inhibition [%],SMILES
1,100,Cc1ccc(C(=O)OC[C@H](NC(=O)CNC(=O)[C@H](COC(=O)c2ccc(C)nc2)NC(=O)c2coc(-c3ccccc3)n2)C(=O)O)cn1
2,110,CCCCCCCCCCCCCCCC(=O)N[C@@H](Cc1ccc(O)cc1)C(=O)N[C@@H](Cc1ccc(O)cc1)C(=O)N[C@@H](Cc1ccc(O)cc1)C(=O)OCCN
3,89,NC(=O)CC[C@H](NC(=O)[C@H](Cc1ccccc1)NC(=O)CNC(=O)CCc1ccccc1)C(=O)N1CCOCC1 (Hydrocinnamoyl-Gly-Phe-Gln-Morpholide)
4,56,CCCCCCCCCCOc1ccc(C(=O)N[C@@H](Cc2c[nH]c3ccccc23)C(=O)N[C@@H](Cc2c[nH]cn2)C(=O)N[C@@H](Cc2c[nH]cn2)C(=O)OC)cc1
5,98,O=C(N[C@@H](CO)C(=O)N[C@@H](Cc1ccccc1)C(=O)N[C@@H](CO)C(=O)OCCCl)C(Br)C(Br)c1ccc(F)cc1 (stereo not given in full)
6,39,O=C(N[C@@H](Cc1c[nH]cn1)C(=O)N[C@@H](Cc1ccc(O)cc1)C(=O)N[C@@H](Cc1ccccc1)C(=O)O)OCc1ccccc1 (Cbz-His-Tyr-Phe-OH)
7,124,O=C(CNC(=O)c1csc(C2CCNCC2)n1)N[C@@H](Cc1ccccc1)C(=O)N[C@@H](Cc1c[nH]cn1)C(=O)O
8,68,CCCCCCCCCCC(=O)N[C@@H](Cc1c[nH]cn1)C(=O)N[C@@H](Cc1ccccc1)C(=O)N[C@@H](Cc1ccc(O)cc1)C(=O)OC (Undecanoyl-His-Phe-Tyr-OMe)
9,87,CC(C)C[C@H](NC(=O)[C@H](COC(C)(C)C)NC(=O)[C@H](Cc1ccccc1)NC(=O)c1ccc(-c2ccccc2)cc1)C(=O)OCCCl
10,80,COC(=O)[C@H](CO)NC(=O)[C@H](Cc1ccccc1)NC(=O)[C@H](CO)NC(=O)C(Br)C(Br)c1ccc(F)cc1 (stereo not given in full)
11,84,COC(=O)[C@H](CC(C)C)NC(=O)[C@H](COC(C)(C)C)NC(=O)[C@H](Cc1ccccc1)NC(=O)c1ccc(-c2ccccc2)cc1
12,83,C[C@H](NC(=O)c1coc(-c2ccccc2)n1)C(=O)NCC(=O)N[C@@H](Cc1ccc(O)cc1)C(=O)Nc1ccc(F)cc1F
13,93,NNC(=O)[C@H](CCC(N)=O)NC(=O)[C@H](Cc1ccccc1)NC(=O)CNC(=O)CCc1ccccc1 (Hydrocinnamoyl-Gly-Phe-Gln-NHNH2)
14,108,O=C(CNC(=O)[C@H](Cc1ccc(O)cc1)NC(=O)c1ccc(F)cc1)N[C@@H](Cc1ccc(O)cc1)C(=O)N1CCOCC1
15,80,CC(C)C[C@H](NC(=O)[C@H](CO)NC(=O)[C@H](Cc1ccccc1)NC(=O)CCc1ccccc1)C(=O)O
16,40,CCCCCCCCCCCOc1ccc(C(=O)N[C@@H](Cc2ccc(O)cc2)C(=O)N[C@@H](Cc2ccc(O)cc2)C(=O)N[C@@H](Cc2ccc(O)cc2)C(=O)OCCN)cc1
17,74,CCCCCCCCCCC(=O)N[C@@H](CC1=NCN=C1)C(=O)N[C@@H](Cc1c[nH]cn1)C(=O)N[C@@H](Cc1ccc(O)cc1)C(=O)Nc1ccccc1N
18,83,CC[C@H](C)[C@H](NC(=O)/C=C/c1ccc(F)cc1)C(=O)N[C@@H](C)C(=O)N[C@@H](CCC(N)=O)C(=O)O

# Continued, compound first:
row,SMILES,inhibition [%]
1,NC(=O)[C@H](CO)NC(=O)CNC(=O)[C@H](CO)NC(=O)CCc1ccccc1 (Hydrocinnamoyl-Ser-Gly-Ser-NH2),85
2,O=C(CNC(=O)[C@H](Cc1ccc(O)cc1)NC(=O)c1coc(-c2ccccc2)n1)N[C@@H](Cc1ccc(O)cc1)C(=O)O,58
3,C[C@H](NC(=O)c1coc(-c2ccccc2)n1)C(=O)NCC(=O)N[C@@H](Cc1c[nH]cn1)C(=O)Nc1ccc(F)cc1F,76
4,CCCCCCCCCC(=O)N[C@@H](Cc1c[nH]cn1)C(=O)N[C@@H](Cc1cnc[nH]1)C(=O)N[C@@H](Cc1ccc(O)cc1)C(=O)OCCN,29
5,NC(=O)[C@H](Cc1ccc(O)cc1)NC(=O)CCNC(=O)[C@H](Cc1c[nH]cn1)NC(=O)OCc1ccccc1,89
6,CCCCCCCCCCCOc1ccc(C(=O)N[C@@H](Cc2ccc(O)cc2)C(=O)N[C@@H](Cc2ccc(O)cc2)C(=O)N[C@@H](Cc2ccc(O)cc2)C(=O)NCC(O)CO)cc1 (stereo not given in full),90
7,COC(=O)CNC(=O)[C@H](CO)NC(=O)[C@H](Cc1ccccc1)NC(=O)C1COC(c2ccccc2)=N1 (stereo not given in full),114
8,CCCCCCCCCCCCCC(=O)OC[C@H](NC(=O)CNC(=O)[C@H](COC(=O)CCCCCCCCCCCCC)NC(=O)c1coc(-c2ccccc2)n1)C(=O)O,106
9,O=C(CCc1ccccc1)N[C@@H](CO)C(=O)N[C@@H](Cc1ccccc1)C(=O)N[C@@H](CO)C(=O)NC1CCCCC1,90
10,CC(C)C[C@H](NC(=O)[C@H](CO)NC(=O)[C@H](Cc1ccccc1)NC(=O)/C=C/c1ccc(F)cc1)C(=O)O,71
11,CCCCCCCCCCCOc1ccc(C(=O)N[C@@H](Cc2ccc(O)cc2)C(=O)N[C@@H](Cc2ccc(O)cc2)C(=O)N[C@@H](Cc2ccc(O)cc2)C(=O)NCCCn2ccnc2)cc1,48
12,CC(C)C[C@H](NC(=O)/C=C/c1ccccc1)C(=O)N[C@@H](Cc1ccccc1)C(=O)N[C@@H](Cc1ccccc1)C(=O)Nc1ccc(F)cc1F,93
13,CCCCCCCCCCCCCCCC(=O)N[C@@H](Cc1ccc(O)cc1)C(=O)N[C@@H](Cc1ccc(O)cc1)C(=O)N[C@@H](Cc1ccc(O)cc1)C(=O)Nc1ccc(F)cc1F,82
14,CC(C)(C)Oc1ccc(C[C@H](NC(=O)c2coc(-c3ccccc3)n2)C(=O)NCC(=O)N[C@@H](Cc2cn(C(c3ccccc3)(c3ccccc3)c3ccccc3)cn2)C(=O)O)cc1,94
15,O=C(CNC(=O)[C@H](Cc1ccc(O)cc1)NC(=O)c1coc(-c2ccccc2)n1)N[C@@H](Cc1c[nH]cn1)C(=O)O,86
16,O=C(CNC(=O)[C@H](Cc1ccc(O)cc1)NC(=O)c1coc(-c2ccccc2)n1)N[C@@H](Cc1c[nH]c2ccccc12)C(=O)O,59
17,CC[C@H](C)[C@H](NC(=O)c1ccc(-c2ccccc2)cc1)C(=O)N[C@@H](C(=O)N[C@@H](CCC(N)=O)C(=O)O)C(C)C,77
18,CC[C@H](C)[C@H](NC(=O)CCc1ccc(F)cc1)C(=O)N[C@@H](C)C(=O)N[C@@H](CCC(N)=O)C(=O)NNc1ccccc1,81
19,C[C@H](NC(=O)[C@@H](NC(=O)c1ccc(-c2ccccc2)cc1)[C@@H](C)O)C(=O)N[C@@H](CCC(=O)O)C(=O)OCCCCO,101
20,CCCCCCCCCCCOc1ccc(C(=O)N[C@@H](Cc2ccc(O)cc2)C(=O)N[C@@H](Cc2ccc(O)cc2)C(=O)N[C@@H](Cc2ccc(O)cc2)C(=O)N(C)OC)cc1,75
21,CCCCCCCCCCCOc1ccc(C(=O)N[C@@H](Cc2c[nH]cn2)C(=O)N[C@@H](Cc2ccc(O)cc2)C(=O)N[C@@H](Cc2ccccc2)C(=O)Nc2nccs2)cc1,76
22,NC(=O)CC[C@H](NC(=O)[C@H](Cc1ccccc1)NC(=O)[C@H](CO)NC(=O)CCc1ccccc1)C(=O)Nc1ccc(F)cc1,88
23,O=C(/C=C/c1ccc(F)cc1)N[C@@H](CO)C(=O)N[C@@H](Cc1ccccc1)C(=O)N[C@@H](CO)C(=O)NCc1ccccc1,100
24,CCCCCCCCCCCCCCCC(=O)N[C@@H](Cc1ccc(O)cc1)C(=O)N[C@@H](Cc1ccc(O)cc1)C(=O)N[C@@H](Cc1ccc(O)cc1)C(=O)OCCCl,114
